Source: article PMC4040677 (Cell Death & Disease, 2014)

Tests used:
Histopathology = assay type: in vivo, female Balb/c mice; conditions: H&E, day 28 after intravenous administration, mice
Method in brief: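 Liver and kidney were fixed in 4% paraformaldehyde, moved to 70% ethanol after 20 h, and paraffin-embedded. Serial 8 μm medio-lateral sections were H&E-stained and examined by light microscopy at x20.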

MCF-7 cells = assay: Xenograft model of breast cancer; assay type: in vivo, BALB/c nude mice
Method in brief: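 Female nude BALB/c mice (6 wk, 20–30 g, pathogen-free) received 7.5 × 10^6 MCF-7 cells in the right flank. Cells were cultured in DMEM with 10% FBS and penicillin/streptomycin. Tumors grew 4 weeks without hormone, then weekly s.c. 17β-oestradiol valerate (0.1 mg/kg, sesame oil). At ~100 mm3, mice were randomized and given a single i.v. dose (5 or 10 mg/kg) or saline. Calliper volumes, (L×W²)/2, were taken every 3 days for 30 days; ANOVA/t-test, P<0.05.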

[1] = Sensitivity to noxious heat; assay type: in vivo, rats; conditions: hind paws
Method in brief: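 After 15 min acclimation, radiant heat was applied to the rat hindpaw with a thermal paw stimulator. Intensity was set so vehicle-treated rats lifted or licked the paw at about 10 s. Withdrawal latency was recorded with a 20 s cutoff.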

[2] = Cold sensitivity/hyperalgesia; assay type: in vivo, rats; conditions: hindpaw withdrawal latency, 4.5 °C water
Method in brief: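 One rat hindpaw per immersion was placed in cold (4.5 °C) water. Paw-withdrawal latency was timed with a 1/100 s digital timer, with a 20 s maximum cutoff.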

[3] = Pt excretion in urine and feces by atomic absorption spectroscopy; assay type: in vivo, rat; conditions: 24 h after intravenous administration
[4] = assay type: in vivo; conditions: Pt in plasma, rat, intravenous

SMILES: N.N.[Cl][Pt][Cl] [cisplatin]
- histopathological changes in kidneys (Histopathology): focal subcapsular tubular vacuolization, dilated subcapsular space and consistent basophilia
- histopathological changes in liver (Histopathology): dilated intra-lobular spaces and evident edema
- average tumor volume (MCF-7 cells; 10 mg/kg single intravenous, after 30 days, saline 249.32±43.97): 233.67±50.71 mm^3
- reduction of tumor mass (MCF-7 cells; solid tumor-bearing mice): ~10%
- thermal response / hindpaw sensitivity to noxious heat [1]: significantly increased
- cold hyperalgesia / hindpaw sensitivity to cold [2]: significantly increased
- 24-h cumulative Pt excretion [3]: 31.6±3.4%
- AUC0–24 [4]: 40.38±6.2 h-μg/ml
- CL [4]: 7.98 ± 1.2 mL/h
- Cmax [4]: 22620 ± 1800 ng/mL
